# Read-outs that look alike come from different tables or passages of the source.
# Tests used:
# [1] = tested on: P. falciparum V1/S (QM PfDHFR); assay: In vitro antimalarial activity, 3H-hypoxanthine incorporation, V1S; format: cell-based; details: Plasmodium falciparum, read-out: IC50 PfV1S
# Method in brief: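 P. falciparum V1/S (quadruple-mutant PfDHFR, chloroquine-resistant) grown in human erythrocytes at 37 °C under 3% CO2. Medium was RPMI 1640 with 25 mM HEPES, 0.2% NaHCO3, 40 µg/mL gentamicin and 8% human serum. Activity was measured by ³H-hypoxanthine incorporation.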
# HsDHFR = target: T1, HsDHFR (Homo sapiens, UniProt P00374); assay: biochemical
# T1 sequence (P00374 1-187): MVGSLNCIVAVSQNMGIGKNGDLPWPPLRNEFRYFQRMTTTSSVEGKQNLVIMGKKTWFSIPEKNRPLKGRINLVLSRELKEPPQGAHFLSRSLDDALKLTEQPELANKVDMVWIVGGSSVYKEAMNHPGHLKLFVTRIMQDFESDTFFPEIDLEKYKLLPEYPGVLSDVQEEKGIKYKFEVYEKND
# PfDHFR-QM = PfDHFR-QM (Plasmodium falciparum, UniProt P13922, I164L/N51I); assay: DHFR enzyme inhibition assay, quadruple mutant; format: biochemical
# PfDHFR-WT = PfDHFR-WT (Plasmodium falciparum, UniProt P13922, N108S/R59C); assay: DHFR enzyme inhibition assay, wild type; format: biochemical
# [2] = tested on: P. falciparum TM4/8.2 (wild type PfDHFR); assay: In vitro antimalarial activity, 3H-hypoxanthine incorporation, TM4/8.2; format: cell-based; details: Plasmodium falciparum
# KB cells = assay: Cytotoxicity, sulforhodamine B staining, KB; format: cell-based; details: Homo sapiens, read-out: IC50 KB
# [3] = read-out: IC50 PfTM4/8.2, WT P. falciparum, drug sensitive strain
Compound,IC50 [1],Ki (HsDHFR),Ki (PfDHFR-QM),Ki (PfDHFR-WT),IC50 ([2]; read-out: IC50 PfTM4/8.2),IC50 (KB cells),"IC50 [2, 3]"
"COc1ccccc1CCNCc1c(N)nc(N)nc1-c1ccccc1 [7 a, 6‐Phenyl‐5‐{[(2‐methoxyphenethyl)amino]methyl}pyrimidine‐2,4‐diamine]",54 ± 2 µM,> 500 µM,0.208 ± 0.003 µM,0.243 ± 0.021 µM,27 ± 3 µM,> 100 µM,
"COc1cccc(CCNCc2c(N)nc(N)nc2-c2ccccc2)c1 [7 b, 6‐Phenyl‐5‐{[(3‐methoxyphenethyl)amino]methyl}pyrimidine‐2,4‐diamine]",48 ± 1 µM,> 500 µM,0.074 ± 0.001 µM,0.107 ± 0.003 µM,27 ± 4 µM,> 100 µM,
"COc1ccc(CCNCc2c(N)nc(N)nc2-c2ccccc2)cc1 [7 c, 6‐Phenyl‐5‐{[(4‐methoxyphenethyl)amino]methyl}pyrimidine‐2,4‐diamine]",34 ± 2 µM,> 500 µM,0.069 ± 0.005 µM,0.086 ± 0.013 µM,28 ± 5 µM,> 100 µM,
"COc1ccccc1CCNCc1c(N)nc(N)nc1C1CC1 [7 d, 6‐Cyclopropyl‐5‐{[(2‐methoxyphenethyl)amino]methyl}pyrimidine‐2,4‐diamine]",35 ± 4 µM,1.59 ± 0.029 µM,0.031 ± 0.002 µM,0.015 ± 0.001 µM,,> 100 µM,25 ± 1 µM
"COc1cccc(CCNCc2c(N)nc(N)nc2C2CC2)c1 [7 e, 6‐Cyclopropyl‐5‐{[(3‐methoxyphenethyl)amino]methyl}pyrimidine‐2,4‐diamine]",13 ± 1 µM,1.04 ± 0.034 µM,0.026 ± 0.0005 µM,0.0044 ± 0.0002 µM,,74 ± 4 µM,4.2 ± 0.2 µM
"COc1ccc(CCNCc2c(N)nc(N)nc2C2CC2)cc1 [7 f, 6‐Cyclopropyl‐5‐{[(4‐methoxyphenethyl)amino]methyl}pyrimidine‐2,4‐diamine]",15 ± 3 µM,0.647 ± 0.006 µM,0.029 ± 0.0006 µM,0.0035 ± 0.0004 µM,,72 ± 1 µM,3.5 ± 0.2 µM
"Nc1nc(N)c(CNCCc2ccccc2F)c(C2CC2)n1 [7 g, 6‐Cyclopropyl‐5‐{[(2‐fluorophenethyl)amino]methyl}pyrimidine‐2,4‐diamine]",25 ± 2 µM,0.205 ± 0.001 µM,0.031 ± 0.002 µM,0.0082 ± 0.0003 µM,,> 100 µM,12 ± 5 µM
"Nc1nc(N)c(CNCCc2cccc(F)c2)c(C2CC2)n1 [7 h, 6‐Cyclopropyl‐5‐{[(3‐fluorophenethyl)amino]methyl}pyrimidine‐2,4‐diamine]",20 ± 2 µM,0.458 ± 0.031 µM,0.026 ± 0.002 µM,0.01 ± 0.0003 µM,,> 100 µM,4.2 ± 0.3 µM
"Nc1nc(N)c(CNCCc2ccc(F)cc2)c(C2CC2)n1 [7 i, 6‐Cyclopropyl‐5‐{[(4‐fluorophenethyl)amino]methyl}pyrimidine‐2,4‐diamine]",48 ± 5 µM,0.212 ± 0.012 µM,0.035 ± 0.002 µM,0.0057 ± 0.0005 µM,,> 100 µM,23 ± 3 µM
"Nc1nc(N)c(CNCCc2ccccc2Cl)c(C2CC2)n1 [7 j, 6‐Cyclopropyl‐5‐{[(2‐chlorophenethyl)amino]methyl}pyrimidine‐2,4‐diamine]",17 ± 3 µM,0.304 ± 0.016 µM,0.023 ± 0.0006 µM,0.0093 ± 0.0005 µM,,83 ± 7 µM,0.4 ± 0.01 µM
"Nc1nc(N)c(CNCCc2cccc(Cl)c2)c(C2CC2)n1 [7 k, 6‐Cyclopropyl‐5‐{[(3‐chlorophenethyl)amino]methyl}pyrimidine‐2,4‐diamine]",14 ± 4 µM,0.345 ± 0.007 µM,0.02 ± 0.0009 µM,0.0025 ± 0.0001 µM,,82 ± 13 µM,4.2 ± 0.9 µM
"Nc1nc(N)c(CNCCc2ccc(Cl)cc2)c(C2CC2)n1 [7 l, 6‐Cyclopropyl‐5‐{[(4‐chlorophenethyl)amino]methyl}pyrimidine‐2,4‐diamine]",18 ± 3 µM,0.142 ± 0.006 µM,0.027 ± 0.0001 µM,0.0025 ± 0.0002 µM,,70 ± 0.5 µM,5 ± 0.6 µM
"Nc1nc(N)c(CNCCc2ccc(Cl)cc2Cl)c(C2CC2)n1 [7 m, 6‐Cyclopropyl‐5‐{[(2,4‐dichlorophenethyl)amino]methyl}pyrimidine‐2,4‐diamine]",6.3 ± 1.2 µM,0.131 ± 0.005 µM,,0.002 ± 3e-05 µM,,66 ± 2 µM,3.6 ± 0.2 µM
"Nc1nc(N)c(CNCCc2ccc(Cl)c(Cl)c2)c(C2CC2)n1 [7 n, 6‐Cyclopropyl‐5‐{[(3,4‐dichlorophenethyl)amino]methyl}pyrimidine‐2,4‐diamine]",4.4 ± 0.1 µM,0.202 ± 0.006 µM,0.013 ± 4e-05 µM,0.0013 ± 6e-05 µM,,23 ± 0.5 µM,3.3 ± 0.1 µM
"COc1ccccc1CCNCc1c(N)nc(N)nc1C1CCCCC1 [7 o, 6‐Cyclohexyl‐5‐{[(2‐methoxyphenethyl)amino]methyl}pyrimidine‐2,4‐diamine]",9.4 ± 1.9 µM,> 500 µM,0.126 ± 0.009 µM,0.128 ± 0.009 µM,3.7 ± 0.3 µM,22 ± 0.3 µM,
"COc1cccc(CCNCc2c(N)nc(N)nc2C2CCCCC2)c1 [7 p, 6‐Cyclohexyl‐5‐{[(3‐methoxyphenethyl)amino]methyl}pyrimidine‐2,4‐diamine]",4.1 ± 0.3 µM,> 500 µM,0.056 ± 0.002 µM,0.031 ± 0.005 µM,3.5 ± 0.2 µM,23 ± 0.3 µM,
"COc1ccc(CCNCc2c(N)nc(N)nc2C2CCCCC2)cc1 [7 q, 6‐Cyclohexyl‐5‐{[(4‐methoxyphenethyl)amino]methyl}pyrimidine‐2,4‐diamine]",3.7 ± 0.2 µM,> 500 µM,0.055 ± 0.002 µM,0.032 ± 0.001 µM,1.8 ± 0.1 µM,23 ± 0.2 µM,
"Nc1nc(N)c(CNCCc2ccccc2F)c(C2CCCCC2)n1 [7 r, 6‐Cyclohexyl‐5‐{[(2‐fluorophenethyl)amino]methyl}pyrimidine‐2,4‐diamine]",16 ± 2 µM,> 500 µM,0.083 ± 0.001 µM,0.061 ± 0.0015 µM,4.1 ± 0.7 µM,48 ± 14 µM,
"Nc1nc(N)c(CNCCc2cccc(F)c2)c(C2CCCCC2)n1 [7 s, 6‐Cyclohexyl‐5‐{[(3‐fluorophenethyl)amino]methyl}pyrimidine‐2,4‐diamine]",11 ± 2 µM,> 500 µM,0.074 ± 0.002 µM,0.076 ± 0.005 µM,3 ± 0.4 µM,62 ± 3 µM,
"Nc1nc(N)c(CNCCc2ccc(F)cc2)c(C2CCCCC2)n1 [7 t, 6‐Cyclohexyl‐5‐{[(4‐fluorophenethyl)amino]methyl}pyrimidine‐2,4‐diamine]",7 ± 2 µM,> 250 µM,0.136 ± 0.007 µM,0.08 ± 0.009 µM,2.2 ± 0.1 µM,56 ± 5 µM,
"Nc1nc(N)c(CNCCc2ccccc2Cl)c(C2CCCCC2)n1 [7 u, 6‐Cyclohexyl‐5‐{[(2‐chlorophenethyl)amino]methyl}pyrimidine‐2,4‐diamine]",16 ± 1 µM,> 250 µM,0.038 ± 0.001 µM,0.022 ± 0.002 µM,3.3 ± 0.3 µM,22 ± 0.05 µM,
"Nc1nc(N)c(CNCCc2cccc(Cl)c2)c(C2CCCCC2)n1 [7 v, 6‐Cyclohexyl‐5‐{[(3‐chlorophenethyl)amino]methyl}pyrimidine‐2,4‐diamine]",4 ± 0.2 µM,> 250 µM,0.036 ± 0.004 µM,0.025 ± 0.001 µM,3.1 ± 0.4 µM,23 ± 0.2 µM,
"Nc1nc(N)c(CNCCc2ccc(Cl)cc2)c(C2CCCCC2)n1 [7 w, 6‐Cyclohexyl‐5‐{[(4‐chlorophenethyl)amino]methyl}pyrimidine‐2,4‐diamine]",4.5 ± 0.3 µM,> 500 µM,0.06 ± 0.001 µM,,3.1 ± 0.2 µM,23 ± 0.2 µM,
"Nc1nc(N)c(CNCCc2ccc(Cl)cc2Cl)c(C2CCCCC2)n1 [7 x, 6‐Cyclohexyl‐5‐{[(2,4‐dichlorophenethyl)amino]methyl}pyrimidine‐2,4‐diamine]",4.9 ± 0.3 µM,> 250 µM,0.123 ± 0.008 µM,0.007 ± 0.0003 µM,2.5 ± 0.4 µM,62 ± 3 µM,
"Nc1nc(N)c(CNCCc2ccc(Cl)c(Cl)c2)c(C2CCCCC2)n1 [7 y, 6‐Cyclohexyl‐5‐{[(3,4‐dichlorophenethyl)amino]methyl}pyrimidine‐2,4‐diamine]",4 ± 0.3 µM,> 250 µM,0.028 ± 0.003 µM,0.009 ± 0.0007 µM,3.5 ± 0.3 µM,22 ± 0.1 µM,
"CC1(C)N=C(N)N=C(N)N1c1ccc(Cl)cc1 [CYC, cycloguanil, reference compound]",92 ± 6 µM,,0.42 ± 0.13 µM,,0.03 ± 0.005 µM,> 100 µM,
"CCc1nc(N)nc(N)c1-c1ccc(Cl)cc1 [PYR, pyrimethamine, reference compound]",> 100 µM,,,,0.05 ± 0.007 µM,60 ± 26 µM,0.053 µM

# — paper PMC9827987 (Chemmedchem, 2022)
